Results as given in paper PMC10194330 (Virus Research, 2022).

Assays:
[1] = test system: DENV-2; experiment: Time-of-addition; assay type: cell-based, Dengue virus; conditions: S.71 72.4 μM, POD 0.1 μM added at 6 and 12 hpi, 24 h exposure, MOI=1
How it was run: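 BHK-21 cells infected (MOI=1, 2 h, 37 °C, 5% CO2) and washed with PBS. DMEM with 2% FBS containing test compound (72.4 µM; positive control 0.1 µM) added at 6, 12, 24 or 36 hpi, then incubated a further 24 h. Supernatant titrated by plaque assay. DMSO <0.05%. Three independent experiments, mean ± s.e.m., one-way ANOVA.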

[2] = test system: DENV-2; experiment: Post-infection plaque reduction assay; assay type: cell-based, Dengue virus; conditions: S.71 at 50 and 100 μM, POD at 0.1 μM; six days
How it was run: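 BHK-21 cells infected with DENV-2 (MOI=1) for 2 h at 37 °C, 5% CO2, then washed with PBS. Test compound (12.5–100 µM) added in 1.5% carboxymethylcellulose medium; positive control as log dilutions 0.1–100 µM. Incubated 6 days, then plaques counted in 3 independent assays. EC50 defined as the concentration reducing viral plaques by 50%.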

[3] = test system: BHK-21 cells; experiment: Annexin V staining, size and granularity; assay type: cell-based; conditions: infected or uninfected BHK-21 cells, 24 h
How it was run: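 Infected and/or treated BHK-21 cells resuspended in binding buffer with annexin V, incubated 15 min at 4 °C, then diluted with binding buffer and centrifuged 5 min. Analysed by flow cytometry for annexin V, with cell size from forward scatter (FSC) and granularity from side scatter (SSC).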

[4] = test system: DENV-2; experiment: Negative-strand RNA production; assay type: cell-based, Dengue virus; conditions: S.71 72.4 μM, POD 0.1 μM; 6 and 12 hpi
[5] = test system: BHK-21 cells; experiment: Cell recovery assay; assay type: cell-based
How it was run: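 BHK-21 cells on coverslips exposed 24 h to test compound. Compound then removed, monolayers washed and cultured 3 days in DMEM with 2% FBS. Cells fixed with 3.8% paraformaldehyde and nuclei stained with Hoechst 33342. Morphology imaged by differential interference contrast with a 60x objective.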

[6] = test system: DENV-2; experiment: Fluorescence imaging of dsRNA and ENV protein; assay type: cell-based, Dengue virus; conditions: treatment at 6 and 12 hpi; S.71 72.4 µM, POD 0.1 µM
How it was run: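 BHK-21 cells on coverslips infected with DENV-2 (MOI=1, 2 h). Test compound (72.4 µM; positive control 0.1 µM) added at 6 or 12 hpi and left 24 h. Cells washed with cytoskeleton buffer, fixed in 3.8% paraformaldehyde and immunostained for ENV (4G2) and dsRNA (J2), with tubulin and Hoechst nuclei. Imaged with a 60x objective; mean fluorescence intensity quantified. Three independent triplicate experiments; unpaired t-test.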

[7] = test system: BHK-21 cells; experiment: Cytotoxicity assay; assay type: cell-based
[8] = test system: BHK-21 cells; experiment: Fluorescence imaging of microtubules, MTOC and endoplasmic reticulum; assay type: cell-based; conditions: for MTOC localization/detection: BHK-21 cells, 24 h treatment
How it was run: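 BHK-21 cells on coverslips infected (MOI=1, 2 h) or mock, then treated 24 h with test compound from 6 or 12 hpi. Fixed in 3.8% paraformaldehyde. Microtubules stained with anti-α/β-tubulin and MTOC with anti-γ-tubulin; […] used as comparator. For ER imaging, cells were transfected with pmKate2-ER plasmid and infected 24 h later. Imaged with a 60x objective.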

[9] = test system: HCV; conditions: ref Bost et al., 2003; cited from earlier work
[10] = test system: ZIKV; conditions: ref Sultana et al., 2018; cited from earlier work
[11] = test system: ER; conditions: treatment during 2 h; ref Terasaki et al., 1986; cited from earlier work

COc1cc([C@@H]2c3cc4c(cc3[C@H](O)[C@H]3COC(=O)[C@H]23)OCO4)cc(OC)c1OC [POD, Podophyllotoxin]
viral yield of DENV-2 [1]: effective
viral titer in post-infection treatment [2]: effective
cell granularity (SSC) [3]: increase in cell granularity
cell size (FSC) [3]: changes in cell size were not observed
phosphatidylserine exposure (annexin V) [3]: nor changes in phosphatidylserine exposure
negative-strand RNA copies [4]: low numbers of copies
recovery of cell morphology after treatment removal ([5]; 24 h treatment, then nutrient-supplemented medium): recovered their normal morphology after three days
nuclei after 24 h treatment ([5]; BHK-21 cells, 24 h): pyknotic and fragmented nuclei
ENV protein signal (MFI) [6]: significant decreases
dsRNA signal (MFI) [6]: significant decreases
concentrations at which very toxic ([7]; CC50 could not be determined): > 1 µM
effect on cells below 1 µM ([7]; below 1 µM): cytostatic
effect on rough endoplasmic reticulum ([8]; 6 hpi or 12 hpi, infected and mock cells): ER retraction
MTOC localization/detection [8]: not detected
cell morphology and microtubule distribution ([8]; infected and uninfected cells treated at 6 or 12 hpi, 24 h, S.71 72.4 µM, POD 0.1 µM): round morphology and fragmented microtubules

COc1cc2c(c(OC)c1OC)-c1ccc(OC)c(=O)cc1[C@@H](NC(C)=O)CC2 [colchicine]
HCV viral infection [9]: reduced
ZIKV viral infection [10]: reduced

COC(=O)Nc1nc2ccc(C(=O)c3cccs3)cc2[nH]1 [nocodazole]
HCV viral infection [9]: reduced
effect on ER [11]: ER retraction
MTOC localization/detection [8]: not detected
ZIKV viral infection [10]: reduced

CC(=O)O[C@H]1C(=O)[C@@]2(C)[C@H]([C@H](OC(=O)c3ccccc3)[C@]3(O)C[C@H](OC(=O)[C@H](O)[C@@H](NC(=O)c4ccccc4)c4ccccc4)C(C)=C1C3(C)C)[C@]1(OC(C)=O)CO[C@@H]1C[C@@H]2O [paclitaxel]
HCV viral infection [9]: reduced
ZIKV viral infection [10]: reduced
